# TAAR1 antagonist – antagonists of human TAAR1; 360,000 tested, 1.5% active; inhibition, % at 3 µM; Q96RJ0; CHO RD-HGA16 TAAR1, Fluo-8 calcium fluorescence, antagonist;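 active = inhibition above a per-plate cutoff, the mean inhibition of test compounds on that plate plus 3 SD, cut at about 49% in these data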;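 note: 0% = DMSO plus EC80 beta-PEA response and 100% = DMSO alone without agonist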
# Target sequence (Q96RJ0 whole entry, looked up): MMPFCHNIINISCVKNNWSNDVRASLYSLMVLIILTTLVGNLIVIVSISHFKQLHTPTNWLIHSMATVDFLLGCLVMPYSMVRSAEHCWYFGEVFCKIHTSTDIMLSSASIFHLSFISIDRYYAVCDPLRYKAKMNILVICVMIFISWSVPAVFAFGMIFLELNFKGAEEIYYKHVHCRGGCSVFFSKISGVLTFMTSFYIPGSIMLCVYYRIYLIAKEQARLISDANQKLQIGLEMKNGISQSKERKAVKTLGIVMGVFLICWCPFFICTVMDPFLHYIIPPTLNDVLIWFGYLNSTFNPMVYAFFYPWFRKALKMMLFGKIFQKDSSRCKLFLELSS
#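 test system = CHO RD-HGA16 cells bearing hTAAR1 | replication = singlicate | controls = DMSO-only wells and EC80 β-PEA-stimulated wells | reagent = EC80 β-phenethylamine stimulus | read-out basis = percent inhibition of PEA-evoked calcium signal, max/basal emission ratio | schedule = seeding 17-24 h prior, 75-min 37 °C, 30-min RT dye loading | signal = kinetic Fluo-8 calcium fluorescence measurement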
# GPR7 antagonist – blocks human GPR7 receptor signaling. AID 1861. inhibition, % at 4.4 µM. P48145. 290,000 tested, 1.1% active. GPR7-expressing cells, fluorescence antagonist assay; in the data active = inhibition above about 16%, passing the limit was not always enough;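 note: cells stimulated with the agonist NPW; 0% = agonist with vehicle and 100% = vehicle without agonist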
# Target sequence (P48145 whole entry, looked up): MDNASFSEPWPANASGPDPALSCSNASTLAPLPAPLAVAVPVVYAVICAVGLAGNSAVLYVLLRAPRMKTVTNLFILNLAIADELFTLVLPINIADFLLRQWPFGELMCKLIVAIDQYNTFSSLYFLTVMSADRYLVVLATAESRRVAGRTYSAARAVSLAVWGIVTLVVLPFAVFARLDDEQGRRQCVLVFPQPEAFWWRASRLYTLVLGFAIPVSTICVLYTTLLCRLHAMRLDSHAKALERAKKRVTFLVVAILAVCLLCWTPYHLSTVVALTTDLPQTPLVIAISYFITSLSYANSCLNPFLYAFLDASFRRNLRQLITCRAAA
# TAAR1 agonist – human TAAR1 agonism. 360,000 tested, 0.99% active. activation, % at 3 µM. CHO RD-HGA16 TAAR1, Fluo-8 calcium fluorescence; vehicle wells 0%, saturating PEA agonist 100%;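 active = activation above the mean activation of all test compounds in the run plus 3 SD, cut at about 38% in these data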
#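 Assay system – CHO-derived RD-HGA16 cells with stable Gα16 and human TAAR1 · Compound dosing – one-point dosing at 3 µM (nominal) · Incubation – 17-24 h seeding, 75 min 37 °C dye, 30 min RT · Measured by – kinetic Fluo-8 calcium fluorescence · Control set – DMSO vehicle as 0%, PEA at EC100 as 100% · Repeats – single well for each compound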
# TRPML3 agonist – activates the human TRPML3 channel; Q8TDD5; HEK293 TRPML3-YFP, Fluo-8 calcium fluorescence; 100% = the carbachol control signal; activation, % at 3 µM; 220,000 tested, 0.29% active; AID 1448;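 active = activation above its plate's cutoff, the mean activation of the plate's test wells plus 3 SD, cut at about 12% in these data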;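 note: 0% = DMSO only wells and 100% = carbachol wells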
#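 Test system – HEK293 line with stable expression of human TRPML3-YFP channel · Control set – carbachol 87 µM final as high control (100%), DMSO as low control (0%) · Signal – Fluo-8 calcium dye fluorescence, ex 470-495, em 515-575 nm · Incubation – 1-h 37 °C dye load, 5-s basal, 120-s post-compound reads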
# TRPN1 ag – activates the zebrafish TRPN1 channel. HEK293 zebrafish TRPN1-YFP, Fluo-8 calcium fluorescence; 100% = response to 87 µM carbachol. activation, % at 3 µM. AID 1424. 220,000 tested, 0.18% active;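 active = activation above its plate's cutoff, the mean activation of test wells on that plate plus 3 SD, cut at about 19% in these data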;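 note: 0% = DMSO alone and 100% = 87 µM carbachol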
#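 Assay system: Zebrafish TRPN1-YFP in HEK293 cells | Incubation: Dye loading 1 h at 37 °C, then 30 min room temperature | Measured by: Kinetic Fluo-8 fluorescence, ex 470-495, em 515-575 nm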
# LANA-H2A inh – blocks KSHV LANA binding to histone H2A/H2B. inhibition, % (test concentration not listed). AID 2629. Q9QR71. cell-free LANA-H2A/H2B peptide, fluorescence polarization. 320,000 tested, 0.6% active; in the data active = inhibition mostly above about 10%, no sharp cut-off; inactive = mostly below about 6.7%
# Numbers without * were called inactive; x = no result shown; + = active, no number. Compounds with a hit are over-represented: about 3.4% of the library has one in this group of screens.
SMILES,TAAR1 antagonist,GPR7 antagonist,TAAR1 agonist,TRPML3 agonist,TRPN1 ag,LANA-H2A inh
C=CCn1c(C(C)NC(=O)CCC)nc2ccccc21 (stereo not given),-16,20*,7,0,1,-3
O=C(COc1ccc(Br)cc1CO)Nc1ccc(S(=O)(=O)N2CCCCC2)cc1,16,x,13,x,x,+
COc1ccc(-n2nc(C(=O)NCC(=O)NCc3cccc(F)c3)c3ccccc3c2=O)cc1Cl,50*,7,15,x,x,-2
COC(=O)C1=C(C)N(C)C(=NCc2ccc(OC)cc2)NC1c1cccc(Cl)c1 (stereo not given),-8,x,3,x,x,x
COC(=O)[C@]12C[C@H](CC(=O)NCCCCc3ccccc3)C(=O)N(Cc3ccccc3)C1=C[C@H](C(C)C)O[C@@H]2C1CC1,-57,x,0,x,x,x
C/C(N)=C(/C#N)C(=O)CSc1nnnn1-c1ccc(C)cc1,3,15*,21,1,3,11
CCOc1cccc(-c2c(C(=O)N/N=C/c3ccc(C)o3)nnn2-c2nonc2N)c1,24,2,62*,x,x,-3
O=C(/C=C/Nc1ccccc1)c1ccc(Cl)cc1Cl,-27,1,4,x,x,5.1*
CCCCNc1c(-c2ccc(SC(C)CC)cc2)nc2ccccn12 (stereo not given),96*,x,12,x,x,9
O=C(Nc1cccc(C(F)(F)F)c1)c1csc([C@@H]2O[C@H](CO)[C@H](O)[C@H](O)[C@H]2O)n1,-2,x,1,x,x,x
O=C(CCNC(=O)N1CC(=O)Nc2ccccc21)NCc1ccccc1,-11,x,5,x,x,x
COc1ccccc1C(=O)C1Nc2ccccc2-c2nnc(SC)nc2O1 (stereo not given),0,0,9,0,-1,21*
O=[N+]([O-])c1ccc(-c2cnc(SCc3ccccc3Cl)[nH]2)cc1,52*,9,1,0,0,-5
O=C(N/N=C/c1ccc(OCC(=O)N2CCCC2)cc1)C(=O)NC1CC1,-7,-14,3,x,x,26*
COc1cc(NC(=O)CN2CCN(S(=O)(=O)c3ccc(C(C)C)cc3)CC2)cc(OC)c1,13,-5,3,0,-1,-1
O=C1CCCN1CCCNc1nc(NCc2cccs2)nc2ccsc12,99*,x,92*,x,x,x
COc1ccccc1NC(=S)NCCc1ccccc1,0,4,40*,0,-2,1
O=[N+]([O-])c1ccc(-c2cnc(SC(c3ccccc3)c3ccccc3)[nH]2)cc1,38,18,0,0,-1,x
O=C(N/N=C\c1c(O)ccc2ccccc12)c1ccc(S(=O)(=O)N2CCCCC2)cc1,11,7,11,1,1,24*
Cc1ccc(Cn2nnc(C(=O)Nc3cc(C)ccc3C)c2N)cc1,34,13,48*,4,5,1
Brc1ccc(CN2CCCc3nc(-c4ccccc4)ccc32)cc1,-5,x,-1,x,x,x
CC(=O)Oc1ccc(N2C(=O)C3C(C2=O)C2C=CC3C23CC3)cc1[N+](=O)[O-] (stereo not given),-10,-13,-2,1,0,11*
COc1ccc(NC(=O)CC(=O)Nc2ccc(OC)cc2OC)c(OC)c1,9,-15,6,0,0,0
CCOc1ccc(CN(C)CC(=O)Nc2ccc3c(c2)CCC3)cc1OC,-10,-9,8,0,-2,2
COc1ccccc1N1CCN(CC(=O)Nc2ccc(CN3CCCCC3)cc2)CC1,x,-8,x,1,-1,3
SMILES,TAAR1 antagonist,GPR7 antagonist,TAAR1 agonist,TRPML3 agonist,TRPN1 ag,LANA-H2A inh
Oc1ccc(C[C@@H]2CNCCN2CC2CCCCC2)cc1,-6,x,18,x,x,1
Cc1cc(C)nc(N2CCCC(C(=O)NCc3cccc(C(F)(F)F)c3)C2)n1 (stereo not given),-3,-10,3,0,1,2
COC(=O)Cc1nnn2c1[C@@H](C)[C@@H](c1ccccc1Br)O[C@@H](C)C2,-4,x,9,x,x,x
O=C(NNc1c(F)c(F)cc(F)c1F)c1ccco1,4,x,2,x,x,-6
O=C(C1CCN(S(=O)(=O)c2cccc3cccnc23)CC1)N1CCN(c2ccc(Cl)cc2)CC1,15,17*,11,1,3,0
COc1ccccc1C(CC(=O)c1ccccc1)C(=O)c1ccccc1 (stereo not given),73*,x,6,x,x,x
Cc1ccc(N2C(=O)c3ccc(C(=O)N4CCN(c5ccc(C)c(C)c5)CC4)cc3C2=O)cc1,-31,-5,7,1,-1,-4
COc1ccc(/C=C\C(=O)c2c(O)ccc3c(C)cc(=O)oc23)cc1OC,5,-22,14,1,0,16*
COc1ccc(O)c(-c2cn[nH]c2-c2cccs2)c1,4,20*,-3,0,-2,5
COc1ccccc1CCNC(=O)C(=O)NCC1OCCN1S(=O)(=O)c1ccc2c(c1)OCCO2 (stereo not given),0,-8,39*,x,x,0
COc1ccc(/C=C2/C(=O)ON=C2C)cc1Cl,-9,-16,2,x,x,0
COc1cc(/C(C)=N/NC(=O)c2nnn(-c3nonc3N)c2-c2cccs2)ccc1O,41,-14,13,x,x,3
Cc1ccccc1NC(=O)Cc1nc(COC(=O)COc2ccc(C(C)(C)C)cc2)cs1,27,x,8,x,x,17*
COc1ccc(-n2c(SCC(=O)Nc3cc(C)on3)nc3c(c2=O)SC(C)C3)cc1 (stereo not given),-28,x,3,x,x,x
CC[C@@H](NC(=O)[C@H](Cc1ccccc1)NC(=O)CC[C@H]1O[C@@H](n2ccc(=O)[nH]c2=O)[C@H](O)[C@@H]1O)c1ccccc1,-18,x,1,x,x,x
COc1ccc(-c2cc(C(=O)OCC(=O)N3CCCCC3)c3ccccc3n2)cc1OC,71*,x,9,x,x,4
O=C(C1CCN(S(=O)(=O)N2CCC3(CC2)OCCO3)CC1)N1CCN(Cc2ccccc2)CC1,-29,21*,5,1,3,-1
COc1ccc(-c2sc(Nc3ccccc3)n[n+]2-c2ccc(F)cc2)cc1Br,0,-2,11,x,x,4
Cc1cccc(C)c1NC(=S)NCCc1ccccn1,-16,-6,3,0,-1,-4
CCOc1ccccc1NC(=O)CSc1nnc(CNC(=O)c2cccs2)o1,-2,-3,0,x,x,2
CC(=O)OCCn1c(C)[n+](CCOC(C)=O)c2cc(Cl)c(Cl)cc21,24,-20,6,0,0,0
N#Cc1ccc(-c2ccc(OCC(=O)Nc3cccnc3)cc2)cc1,59*,10,10,x,x,1
NC(=O)c1ccsc1NC(=O)COC(=O)c1ccc(Cl)c(N)c1,53*,x,14,x,x,1
